Laboratory results from ChEMBL document CHEMBL4513216, “Probing the Open Global Health Chemical Diversity Library for Multistage-Active Starting Points for Next-Generation Antimalarials” (ACS Infect Dis, 2020).

Assay: Toxicity liver stage against HepG2, at 10uM
Format: cell-based
Parameters: test concentration 10 uM, cell line HepG2-A16-CD81EGFP
Conditions: human, HepG2-A16-CD81EGFP cells; read-out: INHIBITION
Procedure, shortened: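 Uninfected HepG2-A16-CD81EGFP cells, 3 × 10^3 per well, 1536-well, plated on prespotted compound at 10 μM final, parasite-free screening media added to match infected plates; puromycin 10 μM positive, DMSO 0.5% negative; run in parallel with 48 h PbLuc assay at 37 °C, 5% CO2; viability by CellTiter-Glo luminescence, normalized to controls.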

SMILES	cytotoxicity at 10 µM [%]
CC(=O)N(C)c1nc(CN2CCOC(Cn3cccn3)C2)cs1 (stereo not given)	-12.8
CC(=O)N(C)C1CCN(C(=O)NCC(C)Cc2cccs2)CC1 (stereo not given)	-1.99
Cc1nnc(N2CCCC3(CN(Cc4nccs4)CCO3)C2)o1 (stereo not given)	2.08
CCN(C)C[C@@H]1CN(Cc2cnc3c(S(C)(=O)=O)cnn3c2)C[C@@H]1CO	-4.99
CC(=O)Nc1nc(CN2CCn3c(nnc3C3CC3)C2)cs1	-7.91
CC(C)=CCCC1(C)C=Cc2c(cc(C)n(CCC(=O)O)c2=O)O1 (stereo not given)	3.46
CN(C)CC(=O)N1CC(c2nn(C)c3nccnc23)C1	-6.26
CN1CCCCC12CCN(C(=O)c1cccn1C)CC2	8.22
CC(C)N(C)Cc1cncc2c1CCN(CC1CC1)C2	-102
CC(Cn1cccn1)NC(=O)NCCc1cccnc1 (stereo not given)	-5.25
O=C(O)CCc1cc2n(n1)CCCN(C(=O)c1ccc3cc[nH]c3c1)C2	-13.3
CC(C)c1ncc2c(n1)CN(Cc1noc(-c3ccccc3)n1)CC2	-0.414
Cc1cc(Cl)cc(C)c1CNC1CCN(CC(=O)N(C)C)CC1	-1.51
CCn1nccc1CN(C)C(=O)Cn1nc(C)c(C)c1C	0.66
COCCN(CCOC)C(=O)Nc1cc(C(F)(F)F)c[nH]c1=O	-4.28
CCc1ncc(C(=O)N(C)CCc2nc3cc(OC)ccc3[nH]2)cn1	-47.4
CCS(=O)(=O)N1C[C@@H](O)[C@H](N(C)Cc2ccc(F)cc2)C1	4.54
COc1cccc(N2CC3(CCN(c4cc(OC)ncn4)C3)CC2=O)c1 (stereo not given)	21.7
COc1ccc(Cl)cc1-n1cnc(CCNC(C)=O)c1	2.29
Cc1ccc([C@]2(O)CC[C@H]3CN(Cc4cccc(Cl)c4Cl)C[C@H]32)nc1	9.42
CC(C)CNC(=O)c1nc2c(s1)CCN(C(=O)c1ccc(Cl)cc1)CC2	7.4
CCC(=O)N1CC[C@H]2[C@H](C[C@@H](CN3CCCC3)N2c2nccs2)C1	10.2

SMILES	cytotoxicity at 10 µM [%]
N#Cc1cccc(OCCN2CCCC2C(=O)Nc2nccs2)c1 (stereo not given)	2.94
CCN(C(c1ccc(OC)cc1)c1cccnc1)S(C)(=O)=O (stereo not given)	9.62
COc1ccccc1OCC(=O)NS(=O)(=O)c1cc(F)ccc1F	-9.18
CCc1nnc(Nc2cccc(C3CCN(CC4CC4)CC3)n2)s1	-26.8
CCC(NC(=O)c1cccc2cc[nH]c12)C(=O)N1CCOCC1 (stereo not given)	-13
COc1ccc(C(=O)Nc2c(C)nc3cccc(C)n3c2=O)cc1	8.1
O=C(NCCCc1ccco1)c1cnc(N2CCOCC2)nc1	11
CCN1CCC2(CC1)CC(NC(=O)NC)c1cc(C)ccc12 (stereo not given)	-6.01
CSc1ccc(CNC(=O)NCC(O)c2cccc(F)c2)cc1 (stereo not given)	-6.16
CCOCC(=O)N1CCC2(CC1)COC(COCc1ccccn1)C2 (stereo not given)	-127
CS(=O)(=O)c1cccc(S(=O)(=O)NCCCN2CCNC(=O)C2)c1	-5.87
CC(C)c1nccc(CN2CCCC(O)(CN(C)C)C2)n1 (stereo not given)	2.89
COCc1nc(NCC2CCS(=O)(=O)C2)c2cnn(C)c2n1 (stereo not given)	-5.97
CCCn1ncc(C(=O)N2CCCC(OCc3ccccn3)C2)c1C (stereo not given)	-0.2
CCc1ocnc1C(=O)N1CCN(c2ccc3ccccc3c2)CC1	2.99
CCN(Cc1ccc2c(c1)OCO2)S(=O)(=O)N(C)C(C)C	8.55
O=C(c1cc(-c2ccco2)nc2c(Cl)cccc12)N1CCS(=O)(=O)CC1	-1.99
Cc1ccc(CNS(=O)(=O)CCCC#N)cc1F	-9.48
CNC(=O)c1cc(NC(=O)NC2CC2)ccc1F	5.13
Cc1cc(=O)c2ccccc2n1CC1CCN(C(C)C)C1 (stereo not given)	4.64
O=S(=O)(NCc1ccccc1)Nc1ccc(-n2ccnc2)cc1	7.03
Cc1csc(CNC(=O)NCC(O)c2cccc(Cl)c2)n1 (stereo not given)	-14.6

SMILES	cytotoxicity at 10 µM [%]
CCOc1c(Br)cc(C2c3c(n[nH]c3C)N=C3COC(=O)C32)cc1OC (stereo not given)	47.1
N#Cc1ccc(SCCOCCO)c(Cl)c1	2.68
CN1[C@@H](C(=O)NCC2CC2)C[C@@H]2CN(Cc3ccsc3)C[C@@H]21	-4.04
Cc1nc(CN2CCc3ncnc(-c4ccsc4)c3CC2)cs1	-79.8
CNC(=O)C1CCCCN1C(=O)c1cn(CCOC)c2ccccc12 (stereo not given)	-0.408
N#Cc1cccc(S(=O)(=O)N2CCCCC2CCN2CCCC2=O)c1 (stereo not given)	-16.9
O=C(NCc1ccc(OCC2CC2)nc1)Nc1c(F)cccc1F	9.47
CN(CCc1cccs1)CCc1nccs1	-5.81
Cc1cc(C)n(-c2cncc(N3CCN(C(=O)C(C)(C)C)CC3)n2)n1	-3.22
O=C1CC[C@H]2CN(Cc3ccc(Cl)s3)CC[C@H]2N1CCc1c[nH]cn1	38.5
O=C(NCCCOCC1CC1)Nc1ccc(F)cc1	3.09
Cn1c(CCNC(=O)CC[C@@H]2CCCN3CCCC[C@H]23)n[nH]c1=O	4.13
CCCn1ccnc1CN1CC[C@@H](NC(=O)c2cccnc2)[C@H](O)C1	-7.31
CC(O)CN1CCN(Cc2nnc(C3CC3)o2)CC1 (stereo not given)	-10
CCCc1nnc(N2CCN(c3cccc(C)c3C)CC2)o1	9.59
COc1cc(Br)c(CNc2ccn(CCC(N)=O)n2)cc1OC	-2.87
COCC(=O)N1CCC(=O)N(C2CCCC2)Cc2cc(F)ccc21	-3.3
Cc1ncc(-c2ccccn2)c(CCNC(=O)CCC2CCCO2)n1 (stereo not given)	11.7
CCNC(=O)NCc1ccccc1NS(=O)(=O)c1ccccc1	8.27
O=c1[nH]cc(Nc2ccccc2)c(=O)[nH]1	15.6
CCN(C)c1ncnc2c1CCN(S(=O)(=O)c1ccccc1)CC2	-106
CC(C)(C)SCCCC(=O)N1CCC(Nc2cccnn2)CC1	-8.26

SMILES	cytotoxicity at 10 µM [%]
Cn1cc(Cl)c(CN2CCCC(Cn3cc(CO)nn3)C2)n1 (stereo not given)	1.18
Cc1nc(C)c(CN2CCC(N(C)Cc3nnc(C4CC4)o3)C2)s1 (stereo not given)	-4.18
Cc1ccc(CN(C)C(=O)CNC(C)(C)c2noc(C(C)(C)C)n2)o1	2.43
Cc1ncoc1C(=O)N1C[C@H]2CCC[C@@]2(COCC2CCOCC2)C1	0.23
COc1c(CNC2CCOc3c(F)cccc32)c(C)nn1C (stereo not given)	7.5
O=C(c1cccnc1N1CCN(CCO)CC1)N1CCCC1	-1.32
CC(=O)N(Cc1ncc(C(C)C)o1)C1CCN(Cc2cc(C)no2)C1 (stereo not given)	-5.89
OC(COCc1ccco1)CSc1nnc2ccccn12 (stereo not given)	3.55
O=C(c1ccccc1)N1CCO[C@@H]2CN(c3ncccn3)C[C@@H]2C1	-6.63
COc1cccc(CNc2nc(C)cc(C)n2)c1OC	-6.44
O=C(C1CC1)N1CC2(CCN(CC3CC3)CC2)c2cc(F)ccc21	0.64
Cc1cc(C)c(CNC(=O)N2CCN(c3ncccn3)CC2)c(=O)[nH]1	-6.28
CCc1cnc(CNC(=O)N2CCCC(C(=O)NC)C2)s1 (stereo not given)	19.8
COc1cc(CNc2nc3c(c(=O)[nH]2)CCNC3)cc(OC)c1OC	4.72
O=S(=O)(NCC(c1ccsc1)N1CCCCCC1)c1cccs1 (stereo not given)	2
O=C(c1cn(-c2ccccc2Cl)nn1)N1CCSCC1	8.24
CC[C@@H](C)[C@@H](N)C(=O)Nc1cccc(-c2cnc(NCCO)nc2)c1	-3.08
CC(NC(=O)C(C)(C)C)c1cc(O)nc(-c2cccnc2)n1 (stereo not given)	6.5
CCn1c(N)nc2cc(C(=O)N3CCCOCC3)cnc21	-8.24
COCCN1CCC(CNC(=O)C2(c3ccc(F)cc3)CCC2)CC1	-4.45
CC(C)CN1CCC2(C1)CN(S(=O)(=O)c1cn(C)cn1)C2	-116
CC(C)NC(=O)Nc1ccc(CS(=O)(=O)C(C)(C)C)cc1	-1.97

SMILES	cytotoxicity at 10 µM [%]
Cc1nc(CN2CCCN(C(=O)CC(C)n3cccc3)CC2)cs1 (stereo not given)	-6.25
O=C1[C@@H]2CN(c3ncnc4[nH]ccc34)C[C@]2(C(=O)O)CN1CC1CC1	2.62
CC(C)c1ccc(-n2ncc(C(=O)N(C)C3CCN(C)CC3)c2N)cc1	-6.57
O=C(c1cccs1)N1CCc2ncc(Cn3cncn3)n2CC1	-89.8
Cc1cnc(-c2nc(C3CCN(Cc4ccccc4Cl)CC3)no2)cn1	-5.85
CCc1nc(CC(=O)N2CCC(C(=O)N3CCCC3)CC2)cs1	-2.71
Cc1noc(C2CCCN(CC(=O)N3CCc4ccccc4C3)C2)n1 (stereo not given)	-19.3
O=C1CN(S(=O)(=O)CC(F)(F)F)CC(O)CN1CCCc1ccccc1 (stereo not given)	-7.99
O=C(CCN1CCCC1c1cccc(F)c1)N1CCc2sccc2C1 (stereo not given)	-10.7
CC(O)c1cnn(-c2ccccc2)c1 (stereo not given)	-1.55
O=C1C(n2nnc(-c3cccs3)n2)CCN1CC(F)(F)F (stereo not given)	-0.0198
Cc1ccc([C@@H]2CN(C(=O)c3ccc[nH]3)C[C@H]2NC(=O)C2CC2)cc1	-21.5
Cc1cccc(N2CCN(C(=O)NC(C)c3nncn3C)CC2)c1 (stereo not given)	-6.13
O=C(CC1OCCc2ccsc21)NCC1CC1 (stereo not given)	7.18
CCc1nc(C2CCCN(c3nccc(C)n3)C2)no1 (stereo not given)	-2.69
O=C(c1cocn1)N1C[C@H]2CCC[C@@]2(COc2ccccn2)C1	-0.798
N#CC1(c2ccccc2)CCN(C(=O)CN2C(=O)CCNC2=O)CC1	0.172
CCCC(C)NC(=O)CCN1C(=O)CCc2cc(F)ccc21 (stereo not given)	8.17
Nc1cccnc1N1CCC(c2ccccc2)CC1	-5.2
Cc1ccc(N2CCC3(CCN(C(=O)c4ccsc4)CC3)C2)nn1	4
CSc1ncc(CN2C[C@@H]3CC[C@H]2CN(C2CCOCC2)C3)cn1	-0.943
CCC(NC(=O)NCc1cccc(N(C)C)n1)c1cccs1 (stereo not given)	17.9
